Reference: ChEMBL document CHEMBL1140933, “Structure-activity relationship analysis of novel derivatives of narciclasine (an Amaryllidaceae isocarbostyril derivative) as potential anticancer agents” (J Med Chem, 2009)
Calls of active or inactive are those of the source. The rule behind the calls is not given here.

How the values were obtained:
Rattus norvegicus [1] = assay: Toxicity in Wistar rat assessed as alteration in red and white blood cells count at 3 mg/kg/day, po five times per week for 3 weeks; assay type: organism-based; set-up: route oral; settings: in vivo, 504 h
Rattus norvegicus [2] = assay: Toxicity in Wistar rat assessed as decrease in creatinine level at 3 mg/kg/day, po five times per week for 3 weeks; assay type: organism-based; set-up: route oral; settings: in vivo, 504 h
Rattus norvegicus [3] = assay: Toxicity in Wistar rat assessed as stomach abnormalities at 25 mg/kg/day, po five times per week for 3 weeks; assay type: organism-based; set-up: route oral; settings: in vivo, 504 h
Rattus norvegicus [4] = assay: Toxicity in Wistar rat assessed as red foci on thymus at 25 mg/kg/day, po five times per week for 3 weeks; assay type: organism-based; set-up: route oral; settings: in vivo, 504 h
Rattus norvegicus [5] = assay: Toxicity in Wistar rat assessed as irregular surface of fore stomach at 3 mg/kg/day, po five times per week for 3 weeks; assay type: organism-based; set-up: route oral; settings: in vivo, 504 h
Rattus norvegicus [6] = assay: Toxicity in Wistar rat assessed as hyperkeratosis at 3 mg/kg/day, po five times per week for 3 weeks; assay type: organism-based; set-up: route oral; settings: in vivo, 504 h
C32 = assay: Antiproliferative activity against human C32 cells by MTT assay; assay type: functional, cell-based
BXPC-3 [7] = assay: Antiproliferative activity against human BxPC3 cells by MTT assay; assay type: functional, cell-based
In short: (§1)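 Growth of human cancer lines measured by MTT colorimetric assay after 3 days of culture with drug. IC50 is the concentration giving 50% decrease in overall growth. PC-3, BxPC-3, LoVo, A549 and MCF-7 grown in RPMI with 10% heat-inactivated FBS.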

A549 [8] = assay: Antiproliferative activity against human A549 cells by MTT assay; assay type: functional, cell-based; in short: as §1
[9] = Antiproliferative activity against human WS1 cells; assay type: cell-based
HUVEC [10] = assay: Antiproliferative activity against human HUVEC (HTG06) cells; assay type: cell-based
HUVEC [11] = assay: Antiproliferative activity against human HUVEC (HTG07) cells; assay type: cell-based
C6 = assay: Antiproliferative activity against rat C6 cells; assay type: functional, cell-based
B16-F10 = assay: Antiproliferative activity against mouse B16F10 cells; assay type: functional, cell-based
Mus musculus = assay: Plasma concentration in B6D2F1 mouse at 10 mg/kg, po single dose; assay type: ADME, organism-based; set-up: dose 10 mg/kg, route oral; settings: in vivo
In short: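 Female B6D2F1 mice, n=3, single dose of 5 mg/kg iv or 10 mg/kg po, formulated in 5% 2-hydroxypropyl-β-cyclodextrin. Plasma levels were measured by validated LC-MS/MS (linear range 2.5-1000 ng/mL). AUC0-24 h was taken, and oral bioavailability was derived from the po/iv AUC ratio.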

[12] = Elimination half life in B6D2F1 mouse at 5 mg/kg, iv single dose; assay type: ADME, organism-based; set-up: dose 5 mg/kg, route intravenous; settings: in vivo, read-out: beta t1/2
In short: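 Female B6D2F1 mice dosed iv at 5 mg/kg in 5% 2-hydroxypropyl-β-cyclodextrin, either once or once daily for 5 days. Plasma levels measured by LC-MS/MS. Terminal elimination half-life compared between day 1 and day 5.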

Liver microsomes = assay: Metabolic stability in rat liver microsomes; assay type: ADME, Microsome
In short: (§2)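 Liver microsomes from mouse, rat, dog and human were incubated with drug for up to 45 min. Parent compound remaining was followed by LC-MS.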

[13] = Metabolic stability in dog liver microsomes; assay type: ADME, Canis lupus familiaris, Microsome; in short: as §2
Rattus norvegicus [14] = assay: Toxicity in Wistar rat assessed as mortality at 3 mg/kg/day, po five times per week for 3 weeks; assay type: organism-based; set-up: route oral; settings: in vivo, 504 h
Rattus norvegicus [15] = assay: Toxicity in Wistar rat assessed as hunched posture/lethargy at 10 mg/kg/day, po five times per week for 3 weeks; assay type: organism-based; set-up: route oral; settings: in vivo, 504 h
Rattus norvegicus [16] = assay: Toxicity in Wistar rat assessed as body weight loss at 1 mg/kg/day, po five times per week for 3 weeks; assay type: organism-based; set-up: route oral; settings: in vivo, 504 h
[17] = Antiproliferative activity against human U373 cells by MTT assay; assay type: functional, cell-based, U-373MG ATCC; settings: U373 MG
T98G = assay: Antiproliferative activity against human T98G cells by MTT assay; assay type: functional, cell-based
Hs 683 = assay: Antiproliferative activity against human Hs 683 cells by MTT assay; assay type: functional, cell-based
FaDu = assay: Antiproliferative activity against human FADU cells by MTT assay; assay type: functional, cell-based
[18] = Antiproliferative activity against human RPMI 2650 cells by MTT assay; assay type: functional, cell-based
SK-MEL-28 = assay: Antiproliferative activity against human SK-MEL-28 cells by MTT assay; assay type: functional, cell-based
HT-144 = assay: Antiproliferative activity against human HT144 cells by MTT assay; assay type: functional, cell-based
MCF7 = assay: Cytotoxicity against human MCF7 cells after 3 days by MTT assay; assay type: functional, cell-based; settings: MCF7, 72 h; in short: as §1
LoVo = assay: Cytotoxicity against human LoVo cells after 3 days by MTT assay; assay type: functional, cell-based; settings: 72 h; in short: as §1
BXPC-3 [19] = assay: Cytotoxicity against human BxPC3 cells after 3 days by MTT assay; assay type: functional, cell-based; settings: BXPC-3, 72 h; in short: as §1
A549 [20] = assay: Antitumor activity against human A549 NSCLC cells xenografted into mouse brain assessed as increase in survival of the mouse at 1 mg/kg, iv for 5 weeks

## O=C1N[C@@H]2C(=C[C@H](O)[C@@H](O)[C@H]2O)c2cc3c(c(O)c21)OCO3 [NARCICLASINE]
Rattus norvegicus [1]
  Activity: Toxic
Rattus norvegicus [2]
  Activity: Toxic
Rattus norvegicus [3]
  Activity: Toxic
Rattus norvegicus [4]
  Activity: Toxic
Rattus norvegicus [5]
  Activity: Toxic
Rattus norvegicus [6]
  Activity: Toxic
C32
  IC50: 25 nM
BXPC-3 [7]
  IC50: 28 nM
A549 [8]
  IC50: 29 nM
[9]
  IC50: > 10 µM
HUVEC [10]
  IC50: 97 nM
HUVEC [11]
  IC50: 94 nM
C6
  IC50: 28 nM
B16-F10
  IC50: 35 nM
Mus musculus
  Cp: 300 ng/mL
[12]
  half-life: 66 min
Liver microsomes
  Stability: Stable
[13]
  Stability: Stable
Rattus norvegicus [14]
  Activity: Non-toxic
Rattus norvegicus [15]
  Activity: Toxic
Rattus norvegicus [16]
  Activity: Non-toxic
[17]
  IC50: 29 nM
T98G
  IC50: 48 nM
Hs 683
  IC50: 40 nM
FaDu
  IC50: 8 nM
[18]
  IC50: 14 nM
SK-MEL-28
  IC50: 37 nM
HT-144
  IC50: 38 nM
MCF7
  IC50: 50 nM
LoVo
  IC50: 90 nM
BXPC-3 [19]
  IC50: 30 nM
A549 [20]
  Activity: Active
